We go through 96 molecules from ChEMBL document CHEMBL4513216, “Probing the Open Global Health Chemical Diversity Library for Multistage-Active Starting Points for Next-Generation Antimalarials” (ACS Infect Dis, 2020).

This series in a line: Toxicity liver stage against HepG2, at 10uM. It counts as cell-based. Also noted: test concentration 10 uM, cell line HepG2-A16-CD81EGFP. The following applies: human, HepG2-A16-CD81EGFP cells; read-out: INHIBITION
In short, it runs like this: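 Uninfected HepG2-A16-CD81EGFP cells, 3 × 10^3 per well, 1536-well, plated on prespotted compound at 10 μM final, parasite-free screening media added to match infected plates; puromycin 10 μM positive, DMSO 0.5% negative; run in parallel with 48 h PbLuc assay at 37 °C, 5% CO2; viability by CellTiter-Glo luminescence, normalized to controls.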
For `COc1cccn(CC(=O)N2CCCC3(CCCCC3)C2)c1=O`, the cytotoxicity at 10 µM was -1.29%.
With `CNS(=O)(=O)c1ccc(CNC(=O)Nc2cn[nH]c2)cc1`, the cytotoxicity at 10 µM was -8.75%.
Take `CN(Cc1nc2ccccc2s1)C1CCCN(c2cccnn2)C1` (stereo unspecified): the cytotoxicity at 10 µM was determined as 5.15%.
On to `COc1ccc(NC(=O)Cc2c(C)nn(C)c2C)cc1F`, for which the cytotoxicity at 10 µM came to 10.1%.
For the molecule `Cc1ccc(C(=O)N2CCCC(N(C)C(=O)OC(C)(C)C)C2)o1` (stereo unspecified), the cytotoxicity at 10 µM was -54%.
On to `CN1CCCC(CCC(=O)N2CCc3[nH]c(-c4ccccc4)nc3C2)C1` (stereo unspecified), for which the cytotoxicity at 10 µM is -4.13%.
The figure for `CC(C)c1noc(C2CCN(C(=O)c3cccs3)CC2)n1` is 1.51%; for `Cc1ccc(-c2ncc(CN3CCOC(c4ccco4)C3)s2)o1` (stereo unspecified) it is 4.37%.
`CC(Cn1cccn1)NC(=O)NCCc1cccnc1` (stereo unspecified): the cytotoxicity at 10 µM was -5.25%.
On to `O=C(CN1CCN(CC(O)C2CC2)CC1)NCc1ccccc1Cl` (stereo unspecified), for which the cytotoxicity at 10 µM worked out at 5.23%.
In the case of `Cc1noc(C(C)N(C)Cc2ccco2)n1` (stereo unspecified), the cytotoxicity at 10 µM was 6.6%.
With `O=C(NC[C@]12COC[C@H]1CN(C1CCOCC1)C2)c1ccco1`, the cytotoxicity at 10 µM was -3.99%.
Next, `c1csc(CN2CCc3nnc(COc4cncnc4)n3CC2)c1`: 2.49%.
On to `O=C(O)CCCC(=O)N1CCC(c2noc3cc(F)ccc23)CC1`, for which the cytotoxicity at 10 µM is -4.66%.
Next, `COCCS(=O)(=O)NCC(C)c1cccc(C)c1` (stereo unspecified): 2.03%; `O=C(COCC(F)(F)F)N1CCCC(n2cccn2)C1` (stereo unspecified): -6.28%; `C[C@@H]1C(=O)NC[C@H]2CN(CCc3ccccc3)C[C@H]21`: 5.45%.
With `COCCNC(=O)c1ccc2c(=O)n3c(nc2c1)CCCCC3`, the cytotoxicity at 10 µM stood at 5.53%.
Regarding `Cc1ccc(S(=O)(=O)N2CCN(CCCn3ccnc3)CC2)cc1`, the cytotoxicity at 10 µM is -13.5%.
Next, `CCN(Cc1nccn1C)C(=O)c1ccc(NCc2ccc(C)o2)nc1`: 9.78%; `CN(Cc1ccccc1)C(=O)[C@@H]1Cc2[nH]cnc2CN1C`: -3.92%; `O=C(C1CCOC1)N1C[C@H]2CN(c3ccccc3)C(=O)[C@H]2C1` (stereo partly specified): -123%.
`Cc1cnn(CC2CCCN2Cc2noc(C3CC3)n2)c1` (stereo unspecified): the cytotoxicity at 10 µM is -17.3%.
`Cc1nnc(CN2CCCC2c2ccc3c(c2)OCCO3)n1C` (stereo unspecified): the cytotoxicity at 10 µM was -0.379%.
For `CN(C)c1ncc(-c2ccc(C(N)=O)cc2)c(C2CCNC2)n1` (stereo unspecified), the cytotoxicity at 10 µM was -0.892%.
With `CCOCc1nc2c(c(N3CCCn4nc(C)cc4C3)n1)CCNCC2`, the cytotoxicity at 10 µM stood at 11.3%.
As to `Cc1cc(C(=O)N2CCC3(CC2)C(=O)N(C)CCN3CC(C)C)c(C)o1`, the cytotoxicity at 10 µM is -112%.
Turning to `N#Cc1cc(F)ccc1CN1CCCC1Cn1cccn1` (stereo unspecified), the cytotoxicity at 10 µM is 2.01%.
Next, `CCOCCC1(CNC(=O)c2ccncc2Cl)CCC1`: 5.38%; `Cc1nc(N)cc(NCc2csc(N(C)C)n2)n1`: -5.2%.
In the case of `Cc1onc(-c2ccncc2)c1C(=O)NC1CCCOC1` (stereo unspecified), the cytotoxicity at 10 µM amounted to 4.51%.
Regarding `CC(C)[C@H]1CN(c2ccncc2)C[C@@H]1NS(=O)(=O)N(C)C`, the cytotoxicity at 10 µM came to 4.56%.
Take `CC(C)CNc1cc(-c2c[nH]nc2C2CCN(C(=O)C3CC3)C2)ccn1` (stereo unspecified): the cytotoxicity at 10 µM turned out to be 83.8%.
On to `Cc1[nH]c2c(C)ccc(C)c2c1CC(=O)NCCNc1cccnc1`, for which the cytotoxicity at 10 µM amounted to 0.393%.
On to `CCCOC1CCCN(Cc2nc(-c3cccs3)oc2C)C1` (stereo unspecified), for which the cytotoxicity at 10 µM was -53.1%.
For `O=C(NCc1nnc2n1CCCCC2)N(Cc1ccncc1)C1CC1`, the cytotoxicity at 10 µM came to 9.66%.
Next, `CC(C)(CN)NS(=O)(=O)c1cccc(F)c1F`: -5.7%; `COc1ncccc1NC(=O)C1CC1`: -19.2%; `Cc1[nH]ccc1C(=O)N(C)C1CC(=O)N(Cc2ccccc2)C1=O` (stereo unspecified): 8.76%.
For `CC1CN(c2ncnc3ccccc23)CCO1` (stereo unspecified), the cytotoxicity at 10 µM is 23.6%.
On to `Cc1nc(C)n(CC2CN(Cc3cccnc3)Cc3nccn3C2)n1` (stereo unspecified), for which the cytotoxicity at 10 µM is -141%.
Turning to `Cc1noc(C)c1-c1ccc(C2CCCN2C(=O)c2cccnc2)nc1` (stereo unspecified), the cytotoxicity at 10 µM was determined as 4.7%.
Next, `COc1ccc(Br)c(C(=O)NCC2CCN(C(=O)c3ccoc3)CC2)c1`: -21.7%; `CNC(=O)c1cnc(C)nc1CCNC(=O)CCc1ccccc1`: -0.0555%; `O=C1CSc2ccc(C(=O)N3CCCC(n4cccn4)C3)cc2N1` (stereo unspecified): -6.65%.
The figure for `Cc1ccc(CN2CCn3cc(CN4CCN(C)CC4)nc3C2)cc1` is -125%; for `CCC(C)NC(=O)NCCC(=O)N1CCN(c2ccccn2)CC1` (stereo unspecified) it is 4.22%; for `CC(=O)N1CCC2(CC1)COCCN2CCN(C)C` it is -7.98%.
The figure for `Cc1ccc(S(=O)(=O)N2CCC(N3CCCCC3)CC2)cc1C` is 8.95%; for `COc1cc(N2C[C@H](OCc3cccnc3)[C@H]3OCCC[C@H]32)ncn1` it is 4.13%.
Take `CCc1noc(CN2CCN(C(=O)Cc3ccc(F)cc3)CC2)n1`: the cytotoxicity at 10 µM stood at 10.4%.
Consider `OC(CN1CC(n2cccn2)C1)c1ccc2c(c1)OCCO2` (stereo unspecified), for which the cytotoxicity at 10 µM was -19%.
On to `CN(C)S(=O)(=O)N1C[C@H]2CC[C@@H](C1)N(Cc1ccc3c(c1)OCCO3)C2`, for which the cytotoxicity at 10 µM amounted to 4.52%.
As to `CN(C)CCn1ccnc1C1CCN(c2cc(N)nc(N)n2)CC1`, the cytotoxicity at 10 µM was determined as 0.829%.
Next, `CNC(=O)C1Cn2ccnc2C2(CCN(Cc3cccc(C)n3)CC2)O1` (stereo unspecified): 7.67%; `Cc1ccsc1[C@@H]1CCN(C(=O)Cn2cc3ccccc3n2)C[C@H]1O`: -1.96%; `CCOc1cc(C(=O)N2CCOCC2)cc2occc12`: -4.92%.
For the molecule `CCC(C)NC(=O)Nc1cccc(OCC#N)c1` (stereo unspecified), the cytotoxicity at 10 µM is -0.146%.
Next, `CC1CCCN(Cc2cccc(C(=O)Nc3nccs3)c2)C1` (stereo unspecified): -5.68%.
As to `CCc1nc(C#N)c(N2CCC(c3nc(-c4ccccc4)no3)CC2)o1`, the cytotoxicity at 10 µM was 0.689%.
Take `Cc1ccoc1C(=O)N1CC[C@@H]2O[C@@H](C)C[C@H]2C1`: the cytotoxicity at 10 µM was 2.26%.
As for `Cn1cnc2cc(CCC(=O)Nc3nc[nH]n3)ccc21`, the cytotoxicity at 10 µM stood at 4.44%.
Take `Cc1nccn1C1CCCN(C(=O)c2ccc3c(c2)NC(=O)CO3)C1` (stereo unspecified): the cytotoxicity at 10 µM is -11.5%.
On to `CC(Oc1ccccc1C(F)(F)F)C(=O)NCCC(=O)N(C)C` (stereo unspecified), for which the cytotoxicity at 10 µM was -4.25%.
Turning to `CSCc1ccc(C(=O)NCCCNc2ccc(C(F)(F)F)cn2)cc1`, the cytotoxicity at 10 µM turned out to be 3.84%.
Next, `CC(C(=O)NCc1ccnc(N2CCN(C)CC2)c1)S(C)(=O)=O` (stereo unspecified): -13.9%; `CNC(=O)C(C)(C)N1CCC[C@H]1C(=O)NC1CCCC1`: -3.01%; `CC(C)Nc1nc2c(c(N(C)C)n1)CCN(Cc1nccn1C)CC2`: 1.35%.
On to `CN1CCN(C(=O)c2ccccc2)CC(Cc2cc(N(C)C)ncn2)C1` (stereo unspecified), for which the cytotoxicity at 10 µM turned out to be 2%.
For `Cn1c2c(c(=O)n1C)CN(C(=O)c1ccncc1F)CCC2`, the cytotoxicity at 10 µM is -95%.
Turning to `Cc1ccc(C)c(C(NC(=O)C2CC2)c2cccnc2)c1` (stereo unspecified), the cytotoxicity at 10 µM is -3.5%.
Take `Cn1nnc2c1CCN(S(C)(=O)=O)C2COCC1CC1` (stereo unspecified): the cytotoxicity at 10 µM was -4.6%.
In the case of `CN(C)C(=O)CN(C)C(=O)c1cnc(Cc2ccc(F)cc2)s1`, the cytotoxicity at 10 µM came to 8.66%.
The figure for `Cc1cc2[nH]c(CN3CCOC(c4ccc(F)cc4)C3)cc(=O)n2n1` (stereo unspecified) is -4.89%; for `CC1COCCN1C(=O)NCCn1ccnc1` (stereo unspecified) it is -50.4%.
As to `Cc1noc2nc(C3CCCN(Cc4cccnc4)C3)cc(C(F)F)c12` (stereo unspecified), the cytotoxicity at 10 µM was -30.3%.
Consider `c1cc(-c2nnn3c2COC(CNCC2CCOCC2)C3)ccn1` (stereo unspecified), for which the cytotoxicity at 10 µM was -23.8%.
`Cc1ccccc1-c1noc(-c2ccc(N(C)C3CCOCC3)nc2)n1`: the cytotoxicity at 10 µM stood at 2.65%.
Next, `O=C1CC(c2ccc(C(=O)O)cc2)c2ncn(-c3ccccc3F)c2N1` (stereo unspecified): -3.51%; `CCC(CC)C(=O)N1CCCc2c(cnn2C)C1`: 6.55%.
As for `CC(C)c1ccc(CS(=O)(=O)CC(=O)NCc2ccccc2F)cc1`, the cytotoxicity at 10 µM came to 8.31%.
For the molecule `CC(NC(=O)CCCc1ccc(Cl)cc1)c1nnn[nH]1` (stereo unspecified), the cytotoxicity at 10 µM came out at 0.292%.
On to `CC(=O)N1CCN(C(=O)C2CCN(c3cccnn3)C2)CC1` (stereo unspecified), for which the cytotoxicity at 10 µM was -17.6%.
With `Cc1ccc(S(=O)(=O)Cc2nnc(C)n2C)cc1`, the cytotoxicity at 10 µM is -2.92%.
Consider `Cc1cnccc1N1CCN(C[C@]2(O)CCCN3CCCC[C@@H]32)CC1`, for which the cytotoxicity at 10 µM came to 10.4%.
Consider `COc1c(C2CCCN2C(=O)c2ccco2)c(C)nn1C` (stereo unspecified), for which the cytotoxicity at 10 µM was -1.68%.
Next, `CN(C)c1ncccc1CNCc1cccc(O)c1`: 5.05%; `O=C(c1cccc(F)c1)N1CCN2C[C@H](OCc3cccnc3)C[C@H]2C1`: 4.4%; `Cc1nc(CO[C@@H]2CN(Cc3ccco3)[C@@H]3COC[C@@H]32)cs1`: 5.66%.
Next, `COCCN(Cc1ccccn1)C(=O)CC1OCCc2ccccc21` (stereo unspecified): -42.5%.
On to `Cc1nc(NC(=O)NC2CC(=O)N(C(C)C)C2)nn1C(C)C` (stereo unspecified), for which the cytotoxicity at 10 µM is -1.55%.
Regarding `FC(F)(F)c1ccc(-c2c[nH]c([C@@H]3COCCN3)n2)cc1`, the cytotoxicity at 10 µM was determined as 1.05%.
As to `COc1cccc(OCC(=O)N2CCC3(CC2)[C@H](O)C[C@@H]3OC)c1`, the cytotoxicity at 10 µM was found to be 0.866%.
Regarding `c1cncc(O[C@@H]2CC[C@H]3[C@H]2OCCN3C2CCCC2)c1`, the cytotoxicity at 10 µM was 1.76%.
In the case of `Cn1cc(C(=O)NCc2cn3c(n2)CN(C2CCOCC2)CC3)cn1`, the cytotoxicity at 10 µM is 11.2%.
In the case of `c1ccc(-c2nc(CN3CCCCC3Cn3cncn3)co2)cc1` (stereo unspecified), the cytotoxicity at 10 µM is -14.4%.
